Data reported in ChEMBL document CHEMBL1156678, “A new class of analgesic agents toward prostacyclin receptor inhibition: synthesis, biological studies and QSAR analysis of 1-hydroxyl-2-substituted phenyl-4,4,5,5-tetramethylimidazolines” (Eur J Med Chem, 2008).

Legend:
Mus musculus [1] = assay: Analgesic activity in ICR mouse assessed as pain threshold variation at 0.013 mmol/kg, ip after 150 mins by tail flick test relative to control; type: functional
Summary of the method: (§1)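 Male ICR mice (25 ± 2 g), kept on a 12/12 h light/dark cycle at 21 ± 2 °C for one day before use. Each received a single i.p. injection in 0.2 ml saline + 0.01 ml DMSO + 0.02 ml Tween-80. Vehicle-only mice served as controls. Basal tail-flick threshold was measured four times (BPT). Thresholds were then read every 30 min for 150 min. PTV = (post-dose threshold − BPT)/BPT. n = 10, x ± SD.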

Mus musculus [2] = assay: Thrombotic toxicity in ICR mouse assessed as tail bleeding time at 1.3 mmol/kg, ip after 15 mins; type: organism-based; settings: in vivo, 0.25 h
Summary of the method: (§2)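 Male ICR mice (25 ± 2 g) were kept one day on a 12/12 h light/dark cycle at 21 ± 2 °C. Each received a single i.p. dose of 1.30 mmol/kg in saline/DMSO/Tween-80 (0.2/0.01/0.02 ml), or the solvent only. The restrained mouse had 1 mm cut from the tail before dosing and at 5, 15, 30 and 60 min. Bleeding time (s) is reported as mean ± SD.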

Mus musculus [3] = assay: Thrombotic toxicity in ICR mouse assessed as tail bleeding time at 1.3 mmol/kg, ip after 5 mins; type: organism-based; settings: in vivo; summary of the method: as §2
Mus musculus [4] = assay: Analgesic activity in ICR mouse assessed as pain threshold variation at 0.013 mmol/kg, ip after 60 mins by tail flick test relative to control; type: functional; summary of the method: as §1
Mus musculus [5] = assay: Analgesic activity in ICR mouse assessed as pain threshold variation at 0.0013 mmol/kg, ip after 90 mins by tail flick test relative to control; type: functional; summary of the method: as §1
Mus musculus [6] = assay: Analgesic activity in ICR mouse assessed as pain threshold variation at 0.13 mmol/kg, ip after 120 mins by tail flick test; type: functional; summary of the method: as §1
Mus musculus [7] = assay: Analgesic activity in ICR mouse assessed as pain threshold variation at 0.0013 mmol/kg, ip after 60 mins by tail flick test relative to control; type: functional; summary of the method: as §1
Mus musculus [8] = assay: Thrombotic toxicity in ICR mouse assessed as tail bleeding time at 1.3 mmol/kg, ip after 30 mins; type: organism-based; settings: in vivo, 0.5 h; summary of the method: as §2
Mus musculus [9] = assay: Analgesic activity in ICR mouse assessed as pain threshold variation at 0.013 mmol/kg, ip after 90 mins by tail flick test relative to control; type: functional; summary of the method: as §1
Mus musculus [10] = assay: Analgesic activity in ICR mouse assessed as pain threshold variation at 0.0013 mmol/kg, ip after 30 mins by tail flick test relative to control; type: functional; summary of the method: as §1
Mus musculus [11] = assay: Analgesic activity in ICR mouse assessed as pain threshold variation at 0.013 mmol/kg, ip after 30 mins by tail flick test relative to control; type: functional; summary of the method: as §1
Mus musculus [12] = assay: Analgesic activity in ICR mouse assessed as pain threshold variation at 0.013 mmol/kg, ip after 120 mins by tail flick test relative to control; type: functional; summary of the method: as §1
Mus musculus [13] = assay: Analgesic activity in ICR mouse assessed as pain threshold variation at 0.0013 mmol/kg, ip after 120 mins by tail flick test relative to control; type: functional; summary of the method: as §1
Mus musculus [14] = assay: Analgesic activity in ICR mouse assessed as pain threshold variation at 0.13 mmol/kg, ip after 150 mins by tail flick test; type: functional; summary of the method: as §1
Mus musculus [15] = assay: Thrombotic toxicity in ICR mouse assessed as tail bleeding time at 1.3 mmol/kg, ip after 60 mins; type: organism-based; settings: in vivo, 1 h; summary of the method: as §2
Mus musculus [16] = assay: Analgesic activity in ICR mouse assessed as pain threshold variation at 0.13 mmol/kg, ip after 60 mins by tail flick test relative to control; type: functional; summary of the method: as §1
Mus musculus [17] = assay: Analgesic activity in ICR mouse assessed as pain threshold variation at 0.13 mmol/kg, ip after 90 mins by tail flick test relative to control; type: functional; summary of the method: as §1
Mus musculus [18] = assay: Analgesic activity in ICR mouse assessed as pain threshold variation at 0.13 mmol/kg, ip after 30 mins by tail flick test relative to control; type: functional; summary of the method: as §1
[19] = Cardiovascular toxicity in rat aorta assessed as inhibition of noradrenaline-induced vasoconstriction at 5 mM relative to control; type: tissue-based; settings: isolated rat aorta
Summary of the method: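 Rat aortic strips were contracted with noradrenaline, washed, stabilized for 30 min, and contracted again. At peak contraction, compound was added (final 5 × 10^-3 M) or vehicle alone. The relaxant response was recorded as percentage inhibition of the contraction.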

Mus musculus [20] = assay: Analgesic activity in ICR mouse assessed as pain threshold variation at 0.0013 mmol/kg, ip after 150 mins by tail flick test relative to control; type: functional; summary of the method: as §1

Compound `CC1(C)N=C(c2ccccc2F)N(O)C1(C)C` has an Activity (Mus musculus [1]) of 69.89%, an Activity (Mus musculus [2]) of 117 s and an Activity (Mus musculus [3]) of 117 s. The Activity (Mus musculus [4]) was 53.11%, the Activity (Mus musculus [5]) was 36.96% and the Activity (Mus musculus [6]) was 75.97%. The Activity (Mus musculus [7]) was 36.02%, the Activity (Mus musculus [8]) was 119 s and the Activity (Mus musculus [9]) was 54%. For the same compound, the Activity (Mus musculus [10]) was 27.64%, the Activity (Mus musculus [11]) was 45.44% and the Activity (Mus musculus [12]) was 56.97%. For the same compound, the Activity (Mus musculus [13]) was 37.8%, the Activity (Mus musculus [14]) was 90.94% and the Activity (Mus musculus [15]) was 119 s. It also gave an Activity (Mus musculus [16]) of 72.72%, an Activity (Mus musculus [17]) of 73.25% and an Activity (Mus musculus [18]) of 66.15%. The inhibition at 5000 µM [19] was 22.7% and the Activity (Mus musculus [20]) was 47.03%.
